NR2E3 ag-1: NR2E3 agonists in two-hybrid cells, primary screen, cell-based, luminescence, CHO-S, Gal4-NCOR/VP16-NR2E3 | AID 602229, 2012 | hit rate 0.35% among 360,000 | inhibition of corepressor binding, % at 3.98 µM | Photoreceptor-specific nuclear receptor (Homo sapiens), Q9Y5X4 | luciferase;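 active = inhibition above the mean of all tested compounds plus 3 SD, cut at about 70% in these data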;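 also: 0% = DMSO with NR2E3 transfected cells and 100% = cells lacking NR2E3 construct; higher means lower luciferase signal from less NR2E3 corepressor binding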
CHT block: inhibitors of human choline transporter CHT; hit rate 0.86% among 310,000; AID 488975, 2010; High affinity choline transporter 1 (Homo sapiens), Q9GZV3; B-score at 10 µM; CHT-expressing cells, membrane potential dye, choline response; stronger effect = lower value;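 active = B-score over 3 SD under the library average, and starting fluorescence ratio not unusually high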;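 also: choline stimulus applied at its EC90 after an EC20 pre-addition; B-score computed on integrated fluorescence ratio after choline addition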
Target sequence (Q9GZV3 whole entry, looked up): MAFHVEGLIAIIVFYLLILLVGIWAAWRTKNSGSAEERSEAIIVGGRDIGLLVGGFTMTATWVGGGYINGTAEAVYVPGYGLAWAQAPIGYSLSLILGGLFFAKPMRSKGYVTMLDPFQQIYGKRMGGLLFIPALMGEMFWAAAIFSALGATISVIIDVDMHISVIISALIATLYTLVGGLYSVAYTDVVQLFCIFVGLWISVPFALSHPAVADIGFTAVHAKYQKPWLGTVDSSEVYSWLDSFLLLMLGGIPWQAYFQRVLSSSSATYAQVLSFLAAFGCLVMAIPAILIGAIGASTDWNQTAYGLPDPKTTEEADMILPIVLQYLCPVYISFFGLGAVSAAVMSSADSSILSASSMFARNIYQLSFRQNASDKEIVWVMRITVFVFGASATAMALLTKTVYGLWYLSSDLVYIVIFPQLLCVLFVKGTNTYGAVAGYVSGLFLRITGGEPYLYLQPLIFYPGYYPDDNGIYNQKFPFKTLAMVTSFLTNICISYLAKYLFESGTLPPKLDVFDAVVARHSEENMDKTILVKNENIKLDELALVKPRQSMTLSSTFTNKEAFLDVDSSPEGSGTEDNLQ
COUP-TFII inh: NR2F2 transcriptional activity inhibitors, primary screen, cell-based, luciferase reporter, HEK293T, luminescence | COUP transcription factor 2 (Homo sapiens), P24468 | HEK293T NGFI-A luciferase reporter | inhibition, % at 8.6 µM | hit rate 0.7% among 370,000;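 active = inhibition above a per-plate cutoff, mean inhibition of test wells between control levels plus 3 SD, cut at about 38% in these data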;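 also: cells cotransfected with COUP-TFII expression vector driving the NGFI-A reporter; 0% = median of COUP-TF2 test wells and 100% = reporter-only cells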
NR2E3 ag-2: inhibitors of NR2E3-RetCOR corepressor binding, primary screen, NR2E3 agonist project, biochemical, TR-FRET, GST-NR2E3, biotin-RetCOR; Photoreceptor-specific nuclear receptor (Homo sapiens), Q9Y5X4; 1536-well; inhibition of corepressor binding, % at 4.78 µM; hit rate 0.12% among 320,000; AID 2300, 2010;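 active = percent inhibition above the cutoff of mean plus 3 SD of all tested compounds, set per screening campaign, cut at about 20% in these data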;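 also: 0% = DMSO wells and 100% = biotin wells as full block of FRET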
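system = GST-tagged NR2E3 plus biotinylated RetCOR corepressor | input = 1.35 nM GST-NR2E3 | also added = 7 nM biotin-RetCOR | schedule = 5 h incubation at 4 °C | measured by = TR-FRET with europium anti-GST and streptavidin-D2, 340 nm excitation | read-out = percent loss of FRET ratio relative to control wells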
GalR3 antagonist: GalR3 antagonists in HEK293 cells, primary screen, cell-based, fluorescence readout. Galanin receptor type 3 (Homo sapiens), O60755. HEK293 GalR3-CNG cAMP membrane potential fluorescence; galR3 body fused to GalR1 C-terminus. inhibition, % at 3 µM. hit rate 0.44% among 360,000. AID 651719, 2012;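 active = inhibition above the screen-wide average plus 3 SD, cut at about 13% in these data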;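 also: forskolin and galanin both at EC90 stimulate the cells; cAMP rise reported by CNG channel membrane potential dye signal; 0% = forskolin plus galanin with DMSO and 100% = forskolin alone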
CHT allo act: CHT positive allosteric modulators, primary screen, cell-based, membrane potential dye, choline EC20 | High affinity choline transporter 1 (Homo sapiens), Q9GZV3 | CHT-expressing cells; stronger effect = higher value; LV-AA mutant CHT in HEK293 cells | B-score at 10 µM | hit rate 0.49% among 310,000 | AID 488977, 2010;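 active = initial fluorescence not abnormally high and integrated response B-score, plate-corrected, over 3 SD above library mean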
NR2E3 ag confirm: NR2E3 agonist confirmation in cells, cell-based, luminescence, CHO-S two-hybrid; shares compounds with NR2E3 ag-1; hit rate 51% among 2,300; CHO-S mammalian two-hybrid NR2E3-NCOR, luciferase luminescence; inhibition, % at 3.98 µM;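 active = average inhibition above a cutoff equal to the mean inhibition of all tested compounds plus one SD, cut at about 70% in these data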;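 also: 0% = DMSO in NR2E3 cells and 100% = DMSO in cells lacking NR2E3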
GAL4-VP16 luc: GAL4-VP16 reporter modulators, confirmation, counter-screen for NR2E3 agonist project, cell-based, luminescence, CHO-S, high throughput | shares compounds with NR2E3 ag-1 | CHO-S GAL4-VP16 luciferase reporter | inhibition, % at 3.98 µM | hit rate 29% among 2,300 | AID 624379, 2012;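 active = mean inhibition above a cutoff equal to the average over all tested compounds plus one standard deviation, cut at about 70% in these data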;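 also: luciferase from a UAS reporter driven by GAL4-VP16 transactivation; 0% = DMSO with VP16-transfected cells and 100% = DMSO with cells lacking VP16; higher means less reporter light so more repression of VP16 activity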
Numbers without * were called inactive; i = inactive; nt = no result given. Shown are actives, neighbours in structure and some others; about 2.3% of the full set was active somewhere.

SMILES | NR2E3 ag-1 | CHT block | COUP-TFII inh | NR2E3 ag-2 | GalR3 antagonist | CHT allo act | NR2E3 ag confirm | GAL4-VP16 luc
O=C(OCCN1CCN(C2CN(Cc3cn(Cc4ccccc4Cl)nn3)S(=O)(=O)C2)CC1)c1cccs1 (stereo not given) | nt | nt | -15.4 | nt | nt | nt | nt | nt
COC(=O)C1CN(Cc2cn(CCOC(C)=O)nn2)CCS(=O)(=O)N1Cc1ccc(Cl)cc1 (stereo not given) | nt | nt | -18.9 | nt | nt | nt | nt | nt
O=C1C(=O)N(c2nccs2)C(c2ccccc2F)/C1=C(\O)c1ccc2c(c1)OCCO2 (stereo not given) | 93.4* | i | 4.2 | 11.5 | 2.2 | i | 92.4* | 64.1
CCc1ccc(NC(=O)CSc2nc3ncc(Br)cc3[nH]2)cc1 | -41.0 | i | 1.5 | 3.0 | -5.7 | i | nt | nt
COc1ccccc1OCc1ccc(C(=O)NC(C)(C)C)o1 | -20.9 | i | 8.8 | -0.5 | 0.2 | i | nt | nt
O=C(NCc1ccccc1)N1CCN(c2ccc(Cl)c(Cl)c2)CC1 | 77.1* | i | -7.1 | -0.8 | -6.3 | i | 92.6* | 75.6*
CCCSc1nc2sc3c(c2c(=O)n1CC)CC(C)(C)OC3 | -31.4 | i | 9.8 | 0.1 | 5.0 | i | nt | nt
C=CCN1C(=O)[C@@H](CC(=O)NCCCCc2ccccc2)[C@]2(C(=O)OC)CCCCC=C12 | nt | nt | -29.9 | nt | nt | nt | nt | nt
COC(=O)[C@]12C[C@H](CC(=O)NCCc3ccccc3OC)C(=O)N(Cc3ccco3)C1=C[C@H](C(C)(C)C)O[C@@H]2C | nt | nt | 7.8 | nt | nt | nt | nt | nt
COC(=O)[C@]12C[C@H](CC(=O)N3CCOCC3)C(=O)N(CCc3ccc(OC)c(OC)c3)C1=C[C@H](COCc1ccccc1)O[C@@H]2C | nt | nt | -14.8 | nt | nt | nt | nt | nt
CC(=O)c1cccc(NS(=O)(=O)c2ccc(-c3cc(C)no3)s2)c1 | 96.5* | i | 21.5 | 4.7 | -0.9 | i | 70.1* | 59.6
O=C1CC(c2ccco2)CC(O)=C1C=Nc1cc(Cl)ccc1O (stereo not given) | 0.0 | i | -1.6 | -3.3 | -4.3 | i | nt | nt
Cc1ccc(NC(=O)CN2C(=O)CCSc3ccccc32)cc1C | nt | nt | 0.2 | nt | nt | nt | nt | nt
CC(=O)Nc1ccc(NC(=O)c2ccc(S(=O)(=O)N(C)c3ccccc3)cc2)cc1 | -1.3 | nt | 20.9 | 1.7 | -8.6 | nt | nt | nt
O=C(CSc1ccc(-c2nc3ccccc3[nH]2)cn1)Nc1ccc2c(c1)OCCO2 | -0.7 | i | nt | -6.9 | nt | i | nt | nt
COc1cccc(N2CCN(CC(=O)NCc3ccc(Cl)cc3)CC2)c1 | nt | nt | 12.2 | nt | nt | nt | nt | nt
COC(=O)C12C=C3CC(c4ccc(C(F)(F)F)cc4)=C3C(=O)N1Cc1[nH]c3ccccc3c1C2 (stereo not given) | nt | nt | 2.7 | nt | nt | nt | nt | nt
O=C1C(=O)N(c2nccs2)C(c2ccccc2)/C1=C(\O)c1ccc2c(c1)OCCO2 (stereo not given) | 76.0* | i | nt | 10.6 | nt | i | 82.0* | 44.2
CC(C)(C)C(=O)Nc1ccc(Sc2ccc([N+](=O)[O-])cc2)cc1 | 53.1 | i | 19.1 | -2.0 | -6.2 | i | 78.5* | 54.0
C=CCN1[C@@H](C)COc2cc(F)ccc2S1(=O)=O | nt | nt | 4.3 | nt | nt | nt | nt | nt
O=C(OCc1cn(Cc2cc(F)ccc2F)nn1)N1CCOCC1 | nt | nt | -7.1 | nt | nt | nt | nt | nt
CCOc1ccc(-n2c(SCC(=O)Nc3ccc(S(=O)(=O)Nc4cc(C)nc(C)n4)cc3)nnc2-c2ccc(C)cc2)cc1 | nt | nt | 11.2 | nt | nt | nt | nt | nt
O=C(NCc1cccs1)C1CCCN(S(=O)(=O)c2ccccc2)C1 (stereo not given) | nt | nt | 13.0 | nt | nt | nt | nt | nt
CC(C)(C)OC(=O)N1CCC(c2ccc[nH]2)(c2c[nH]c3ccccc23)CC1 | nt | nt | -9.5 | nt | nt | nt | nt | nt
Cc1cc(=O)[nH]c(SCC(=O)Nc2ccc(Br)cc2)c1C#N | 78.5* | i | -15.8 | -2.9 | -4.4 | i | 97.6* | 90.2*
SMILES | NR2E3 ag-1 | CHT block | COUP-TFII inh | NR2E3 ag-2 | GalR3 antagonist | CHT allo act | NR2E3 ag confirm | GAL4-VP16 luc
COC(=O)c1sc(NC(=O)c2cc(-c3ccccc3)nc3ccccc23)c(C#N)c1C | 49.4 | i | -6.8 | -1.2 | 6.7 | i | 53.8 | 63.4
CNc1snc(C)c1C(=O)OCC(=O)Nc1ccc(C)cc1F | 48.0 | nt | 28.4 | nt | -5.5 | nt | 30.7 | 38.7
Cc1cccc(-c2nc(CSCC(=O)N3CCN(c4ccccn4)CC3)c(C)o2)c1 | 78.0* | i | 20.4 | -1.8 | -3.6 | i | 81.0* | 55.5
CC(=O)c1c(C)oc2ccc(NS(=O)(=O)c3ccc(C)cc3)cc12 | 80.3* | i | -4.0 | -3.1 | 0.1 | i | -6.0 | 25.6
COc1ccccc1NC(=O)Cc1nn(C)c(=O)c2ccccc12 | 73.8* | i | nt | 0.6 | nt | i | 73.3* | 68.7
O=C(O)CNS(=O)(=O)c1ccc(Br)s1 | -18.6 | i | 2.9 | -3.2 | 0.3 | i | nt | nt
COC(=O)[C@H](CC1(c2cn(S(=O)(=O)CC[Si](C)(C)C)c3ccccc23)C(=O)Nc2ccccc21)NC(=O)OC(C)(C)C (stereo not given in full) | nt | nt | 3.1 | nt | nt | nt | nt | nt
O=S(=O)(Nc1ccc2c(c1)OCCO2)c1ccc2oc3ccccc3c2c1 | 81.1* | i | 1.8 | -0.4 | -9.9 | i | 83.7* | 67.8
CCCOC(=O)c1ccc(NC(=O)c2cnccn2)cc1 | -45.8 | i | -19.9 | -1.1 | -1.4 | i | nt | nt
CCN(CC)CCCNC(=O)c1oc(=O)c2ccccc2c1-c1ccc(C)cc1 | nt | nt | -10.8 | nt | nt | nt | nt | nt
CCCNC(=O)Cn1cccc1C(=O)c1ccccc1 | 89.3* | i | 2.5 | -2.4 | -2.5 | i | 22.1 | 11.5
COc1ccc(CCOC(=O)c2ccc(N)c([N+](=O)[O-])c2)cc1 | 50.1 | i | 6.4 | 3.8 | 2.6 | i | 25.9 | 45.6
CCCN(CCC)S(=O)(=O)c1ccc(C(=O)Nc2nnc(CSC)o2)cc1 | 56.0 | i | 14.8 | -1.7 | -0.5 | i | 53.1 | 23.0
Cc1nc(NCc2ccco2)c2c(C)c(C)sc2n1 | 97.0* | i | -30.3 | 5.1 | -7.8 | i | 95.4* | 68.1
Oc1c(Cl)cc(Cl)cc1/C=N/NC(=S)NC1CC2C=CC1C2 (stereo not given) | 7.9 | i | 12.6 | -0.3 | -3.8 | i | nt | nt

Compound activity (PubChem BioAssay)
